The list is not random: actives were taken first. Their share in the collection is about 4.1%.
NS3 helicase inh: inhibitors of HCV NS3 helicase, primary screen, biochemical, Cy5 molecular beacon fluorescence; Hepatitis C virus NS3 helicase; NS3 helicase DNA unwinding; inhibition, % at 10.9 µM; actives 0.56% (n = 290,000);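 active = inhibition above the mean of all tested compounds plus 3 SD, set per campaign, cut at about 35% in these data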;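 also: 0% = DMSO wells and 100% = thioflavine S control wells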
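System: Hepatitis C virus NS3 helicase domain fragment enzyme | Reagent: Annealed dual-labelled DNA beacon duplex, ATP-started | Compound dosing: 10.9 µM single point, 0.8% DMSO | Incubation: 1 h reaction at 25 °C, ATP-initiated | Technique: Cy5 fluorescence | Evaluation: Percent inhibition from t60/t0 fluorescence ratio | Benchmarks: Low DMSO, high thioflavine S at 110 µM | Replication: Singlicate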
FID counter: compounds displacing fluorescent DNA intercalator, primary screen, artefact control for HCV NS3 helicase inhibitor project, biochemical, FID fluorescence. AID 1845, 2009. inhibition, % at 7.9 µM. actives 0.17% (n = 290,000). DNA fluorescent intercalator displacement; in the data active = inhibition above about 37%;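 also: 0% = vehicle and 100% = reference compound; higher means more ethidium bromide displaced from hairpin DNA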
MEKK2 WT-MEK5: modulators of MEK5 binding to wildtype MEKK2, primary screen, biochemical, multiplex bead flow cytometry, Alexa488-MEK5. Mitogen-activated protein kinase kinase kinase 2 (Homo sapiens), Q9Y2U5. Alexa488-MEK5 binding to MEKK2 WT; actives lie on both sides. binding response (% of control), % at 10 µM. actives 1.1% (n = 290,000); in the data active = binding response below about 67% or above about 130%
T cruzi inh: inhibitors of intracellular T. cruzi growth, primary screen, luminescence, NIH3T3 host cells. T. cruzi beta-gal in NIH3T3, 90 h. inhibition, % (no concentration beside the values). actives 1.4% (n = 300,000);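 active = mean inhibition across valid replicates above about 55%, limit read from the data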;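 also: signal also drops with host cell toxicity which is not excluded here; 0% = plate median of DMSO wells and 100% = zero luminescence signal; higher percent means less beta-gal luminescence so fewer parasites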
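System: mouse NIH/3T3 fibroblasts infected with β-gal-expressing T. cruzi Tulahuen C4 / Input: NIH/3T3 cells, 5,000 per well / Buffer or medium: Low-serum DMEM with 2% FBS / Probe or stimulus: 5000 reporter trypomastigotes per well / Schedule: ≥90 h infection period, 3 h prior cell attachment / Measured by: GalScreen luminescence, 60 min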
MEKK2mut PB1 HTS: MEK5 binding signal on mutant MEKK2 PB1, primary screen, biochemical, multiplex bead flow cytometry, Alexa488-MEK5 | Alexa488-MEK5 binding to MEKK2 mutant | percent response, % at 10 µM | actives 0.35% (n = 290,000) | AID 1530, 2009; in the data active = percent response above about 24%, passing the limit was not always enough
MEKK3 PB1 HTS: modulators of MEKK3-MEK5 PB1 binding, primary screen, biochemical, wildtype MEKK3, multiplex bead flow cytometry, Alexa488-MEK5; actives 1.4% (n = 290,000); bead-based flow cytometry, Alexa488-MEK5 binding to MEKK3; actives lie on both sides; 0 = blocked by unlabeled MEK5, 100 = vehicle; Mitogen-activated protein kinase kinase kinase 3 (Homo sapiens), Q99759; binding response (% of control), % at 10 µM; AID 1529, 2009;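 active = binding response more than 3 SD above or below the average of its plate-row segment, actives on both sides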;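 also: Alexa488 bead fluorescence after subtracting the streptavidin-only scavenger bead signal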
Target sequence (Q99759 whole entry, looked up): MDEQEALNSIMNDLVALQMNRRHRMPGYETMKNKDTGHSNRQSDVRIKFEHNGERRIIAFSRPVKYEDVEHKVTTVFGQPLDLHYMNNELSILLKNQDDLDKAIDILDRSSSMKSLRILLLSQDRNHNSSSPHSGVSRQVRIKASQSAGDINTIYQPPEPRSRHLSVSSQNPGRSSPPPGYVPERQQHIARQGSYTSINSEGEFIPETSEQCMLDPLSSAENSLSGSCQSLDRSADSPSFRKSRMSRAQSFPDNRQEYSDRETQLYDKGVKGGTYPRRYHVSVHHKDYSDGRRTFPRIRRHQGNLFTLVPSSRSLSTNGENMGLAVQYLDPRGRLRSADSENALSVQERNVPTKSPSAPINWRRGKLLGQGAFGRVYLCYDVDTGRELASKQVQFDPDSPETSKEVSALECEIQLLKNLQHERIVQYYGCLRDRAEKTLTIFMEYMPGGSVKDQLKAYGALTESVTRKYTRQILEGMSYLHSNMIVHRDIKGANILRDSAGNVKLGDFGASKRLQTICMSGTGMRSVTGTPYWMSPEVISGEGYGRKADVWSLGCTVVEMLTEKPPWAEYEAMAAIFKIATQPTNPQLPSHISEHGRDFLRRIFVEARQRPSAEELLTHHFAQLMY
MEKK2wt confirm: modulators of MEK5 binding to wildtype MEKK2, confirmation, biochemical, single concentration, multiplex bead flow cytometry | shares compounds with MEKK3 PB1 HTS | Alexa488-MEK5 binding to MEKK2 WT; actives lie on both sides | binding response (% of control), % at 10 µM | actives 2.4% (n = 5,900) | AID 1892, 2009; in the data active = binding response below about 16% or above about 210%; inactive = in between
MEKK2mut confirm: mutant MEKK2 PB1-MEK5 binding signal retest – biochemical, single concentration, multiplex bead flow cytometry, confirmation | shares compounds with MEKK3 PB1 HTS | Alexa488-MEK5 binding to MEKK2 mutant | percent response, % at 10 µM | actives 2% (n = 5,900) | AID 1893, 2009; in the data active = percent response mostly above about 71%, no sharp cut-off; inactive = mostly below about 38%;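 also: higher means compound restores mutant binding toward wildtype level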
MEKK3 confirm: MEKK3 wild-type PB1 binding to MEK5, inhibitors, confirmation, biochemical, bead multiplex flow cytometry, single concentration, wildtype; shares compounds with MEKK3 PB1 HTS; Alexa488-MEK5 binding to MEKK3; active compounds read low; binding response (% of control), % at 10 µM; actives 1.8% (n = 5,900); AID 1894, 2009;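 active = binding response below 72% of control, or above a set upper limit, though filed actives all read lower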;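 also: 100% = DMSO only wells and 0% = binding blocked by excess unlabeled MEK5; lower values mean stronger disruption of MEK5 binding to MEKK3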
Numbers without * were called inactive; nt = no result given; [ ] = remark or other dose.

SMILES | NS3 helicase inh | FID counter | MEKK2 WT-MEK5 | T cruzi inh | MEKK2mut PB1 HTS | MEKK3 PB1 HTS | MEKK2wt confirm | MEKK2mut confirm | MEKK3 confirm
N#Cc1ccncc1Sc1ccc(Cl)cc1 | -6.6 | -6.6 | 94.0 | 14.3 | -2.0 | 95.0 | nt | nt | nt
CC1=C(C(=O)OCCOc2ccccc2)C(c2coc3ccccc3c2=O)C2=C(CCCC2=O)N1 (stereo not drawn) | -9.7 | -4.7 | 81.0 | 5.7 | -2.0 | 69.0*[inhibitor] | 103.0 | -4.0 | 101.0
C[C@@H](NC(=O)c1nc[nH]c1C(=O)NCC(=O)OCc1ccccc1)c1ccccc1 | -9.2 | -36.5 | 103.0 | -3.1 | -1.0 | 102.0 | nt | nt | nt
COc1cc(CNCc2cccs2)ccc1OCc1ccccc1 | -24.6 | 8.9 | nt | 17.1 | nt | nt | nt | nt | nt
C=CCc1cccc2cc(C(=O)Nc3ccc(CC(=O)O)cc3)c(=O)oc12 | -5.0 | -26.7 | 101.0 | 4.3 | 1.0 | 139.0* | 98.0 | -1.0 | 102.0
CC(Nc1ccccc1N1CCCCC1)C(=O)N1CCc2ccccc21 (stereo not drawn) | 5.3 | -0.7 | 103.0 | 23.7 | 2.0 | 100.0 | nt | nt | nt
CCOC(=O)c1ccc(Nc2ncnc3c2cnn3C)cc1 | 13.2 | -5.6 | 93.0 | -29.6 | -5.0 | 93.0 | nt | nt | nt
CC(C)N(CCCNC(=O)Cn1c(=O)c2cccn2c2ccccc21)Cc1ccccc1 | -5.1 | 7.9 | 103.0 | 20.8 | 3.0 | 102.0 | nt | nt | nt
Cc1ccc(C)c2[nH]c(=O)c(CN(Cc3cccs3)C(=S)NCc3ccco3)cc12 | -13.0 | -26.6 | 115.0 | -2.5 | 1.0 | 137.0* | 109.0 | 9.0 | 103.0
O=C(Nc1ccnn1C1CCN(C/C=C/c2ccccc2)CC1)c1cccc(F)c1 | -60.6 | 3.3 | 140.0* | 7.0 | 16.0 | 107.0 | 122.0 | 11.0 | 107.0
O=C(NCc1nc(-c2ccc(C(F)(F)F)cc2)no1)Nc1cc(Cl)cc(Cl)c1 | 5.5 | 3.5 | 179.0* | 59.6* | 52.0* | 136.0* | 151.0 | 46.0 | 108.0
Cc1ccc(CS(=O)Cc2ccc(C(=O)N3CCN(C4CCCCC4)CC3)o2)cc1 (stereo not drawn) | 7.8 | -8.0 | 100.0 | 26.3 | 4.0 | 98.0 | nt | nt | nt
O=C([O-])c1ccccc1-[n+]1c(-c2ccccc2)cc(-c2ccccc2)cc1-c1ccccc1 | nt | nt | nt | 48.6 | nt | nt | nt | nt | nt
N#Cc1ccc2[nH]c(CO)c(-c3ccccc3)c2c1 | -10.1 | 2.5 | -13.0*[inhibitor] | -7.6 | -21.0 | 0.0*[inhibitor] | 106.0 | -2.0 | 106.0
Cc1ccc(NC(=O)/C(C#N)=C/c2ccc(C)s2)c(C)c1 | -3.0 | -3.6 | 39.0*[inhibitor] | 1.2 | 13.0 | 109.0 | 105.0 | -2.0 | 101.0
O=C(CCl)c1ccc2c(c1)CCN2C(=O)C1CC1 | 6.1 | 11.9 | 101.0 | 19.0 | -8.0 | 110.0 | nt | nt | nt
COc1ccccc1N(CC(=O)NCC1CCCO1)C(=O)CNS(=O)(=O)c1ccccc1 (stereo not drawn) | 0.4 | -20.4 | 116.0 | -1.3 | 27.0 | 135.0* | 112.0 | 19.0 | 110.0
CCCn1c(=O)c2ccccc2n2c(SCc3nc4ccccc4s3)nnc12 | 7.5 | -14.0 | -2.0*[inhibitor] | 4.2 | -26.0 | 1.0*[inhibitor] | 103.0 | 2.0 | 106.0
CC(=O)Nc1ccc(-c2cc(C(=O)O)c3ccccc3n2)cc1 | 9.6 | -0.6 | 61.0*[inhibitor] | 10.3 | -40.0 | 58.0*[inhibitor] | 106.0 | -1.0 | 103.0

Screening results: PubChem BioAssay, several laboratories
